# System: Plasmodium yoelii
# Assay: NOVARTIS: Antimalarial liver stage activity measured as reduction in Plasmodium yoelii schizont area in HepG2-A16-CD81 cells by immuno-fluorescence, and median schizont size at 10uM compound concentration
# Format: functional, organism-based
# Conditions: for IC50: Plasmodium yoelii, HepG2-A16-CD81
# Procedure, shortened: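 Host and parasite nuclei stained with Hoechst 33342, parasites with αPyHSP70 antibody; 25 images per well by high-content imaging; median parasite (schizont) area measured by automated image analysis, ~50 schizonts per experiment, two or more independent experiments.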
SMILES,Schizont size,IC50
COc1cc(C(=O)N2N=C(c3c(-c4ccccc4)c4cc(Br)ccc4[nH]c3=O)CC2c2cccc([N+](=O)[O-])c2)cc(OC)c1OC (configuration not stated),29.43 um,435 nM
CCCc1ccc(C(=O)NC(=O)c2ccccc2O)cc1,23.17 um,4.18 nM
N#Cc1ccc(NC(=O)NC2CC3CCCC(C2)N3CCc2ccccc2)cc1 (configuration not stated),62 um,497 nM
CCOC(=O)c1cn(CC)c2cc(N(C)CCc3ccc(OC)c(OC)c3)c(F)cc2c1=O,23.69 um,42.1 nM
COc1ccc(-c2c(C(F)(F)F)nn(C)c2NC(=O)Nc2ccc(F)cc2F)cc1,103.33 um,3450 nM
CCOc1ccc2ncc(S(=O)(=O)c3ccc(OC)cc3)c(N3CCN(C)CC3)c2c1,63.67 um,10.7 nM
CC(c1nc2ccccc2c(=O)n1C)N1CCN(C(=O)C(C)(C)C)CC1 (configuration not stated),–,492 nM
CCOC(=O)c1ccc2nc(-c3ccccc3)cc(O)c2c1,20.67 um,20 nM
Cc1nc([P+](c2ccccc2)(c2ccccc2)c2ccccc2)c(SCc2ccccc2)o1.[O-][Cl+3]([O-])([O-])[O-],31.83 um,33.5 nM
COc1ccc2sc(Nc3nc(-c4ccccn4)cs3)nc2c1,28.91 um,159 nM
Brc1ccc(-c2cn3c([n+]2-c2ccccc2)SCC3)cc1.[Br-],78.7 um,828 nM
COc1ccccc1Cc1nc2ccccc2nc1SCC(=O)Nc1cccc(C(F)(F)F)c1,187.88 um,> 10000 nM
O=C1c2ccccc2C2=Nc3ccccc3SC(c3cccc(F)c3)C12 (configuration not stated),30.06 um,162 nM
CCCCCC[n+]1ccccc1C=Cc1ccc(N(C)C)cc1.[I-],16.8 um,55.9 nM
Cc1ccc(C2Sc3ccccc3NC3=C2C(=O)c2ccccc23)cc1 (configuration not stated),27.03 um,278 nM
Cc1cc(C)nc(NC(=N)Nc2cccc(O)c2)n1,88.2 um,152 nM
CC(=O)N(C1=C(N2CCOCC2)C(=O)c2ccccc2C1=O)c1cccc(Cl)c1,43.73 um,744 nM
CCCn1c(-c2cccc(Br)c2)nc2ccccc21,198.63 um,> 8910 nM
Brc1ccc(Nc2nc(NCc3ccco3)c3ccccc3n2)cc1,35.17 um,163 nM
O=C(Nc1ccc2oc(-c3cccc4ccccc34)nc2c1)c1ccc([N+](=O)[O-])o1,13.99 um,72.5 nM
O=C(c1cccc([N+](=O)[O-])c1)c1ccc(Cl)c(Cl)c1,108.65 um,3810 nM
CCOC(=O)c1cnc2ccc(C(C)C)cc2c1O,31.42 um,352 nM
CCNC(=O)C1CCN(c2cccc3c2C(=O)N(C2CCCCCCC2)C3=O)CC1,30.48 um,269 nM
CC(=O)Nc1nc(C)c(-c2csc(Nc3ccc(C)cc3)n2)s1,104.48 um,1890 nM
O=[N+]([O-])c1ccc(N2CCCN(C(=S)Nc3ccc(F)cc3Br)CC2)nc1,120.24 um,4620 nM
CC(C)NCC(O)Cn1c2ccc(Cl)cc2c2cc(Cl)ccc21 (configuration not stated),88.41 um,2970 nM
COc1cc(OC)c(NC(=O)C2c3ccccc3C(=O)N(C)C2c2ccc(OC)c(OC)c2)cc1Cl (configuration not stated),165.85 um,> 9130 nM

SMILES,Schizont size,IC50
CCc1ccccc1N=C1c2c(cccc2[N+](=O)[O-])C(=O)C1C(C)=O (configuration not stated),83.4 um,2030 nM
O=[N+]([O-])c1cccc(C(Nc2nccs2)c2ccc3cccnc3c2O)c1 (configuration not stated),43.42 um,358 nM
N#Cc1c2c(c(N3CCN(c4ccccn4)CC3)n3c1nc1ccccc13)CCC2,174.41 um,> 10000 nM
CCN1CCN(c2c(C(=O)c3ccccc3)cnc3cc(OC)c(OC)cc23)CC1,89.76 um,367 nM
CCCCC(CC)C(=O)N1CCN(C(CC)c2nc3ccccc3c(=O)n2C)CC1 (configuration not stated),–,231 nM
O=C(Nc1ccc(Oc2cccc(Oc3ccc(NC(=O)c4ccc(Br)o4)cc3)c2)cc1)c1ccc(Br)o1,18.79 um,433 nM
Cc1oc2c(c1C(=O)NCCCn1ccnc1)C(=O)c1ccccc1C2=O,12.53 um,119 nM
Cc1nc2ccccc2c(O)c1CC=C(Cl)Cl,43.21 um,130 nM
O=C(O)c1c[nH]c2cc(N3CCCCCC3)c(F)cc2c1=O,224.51 um,> 10000 nM
S=C(NN=Cc1ccccn1)NC1CC2CC1C1C=CCC21 (configuration not stated),27.45 um,25.6 nM
COc1ccc(-c2n(C)c3ccccc3[n+]2CC(=O)OC2CC(C)CCC2C(C)C)cc1.[Cl-] (configuration not stated),14.3 um,156 nM
CN(C)c1cc[n+](CC(=O)Nc2ccc(Cl)cc2)cc1.[Cl-],69.62 um,584 nM
CCOC(=O)c1c(CSc2ccccc2)oc2cc(CN(C)C)c(O)c(Cl)c12,188.08 um,7200 nM
CCCCCCCCn1c(C)[n+](CC)c2cc(C(=O)OCC)ccc21.[I-],63.77 um,990 nM
CCN1C(=O)N(CC)C(NNC(N)=S)C1NNC(N)=S (configuration not stated),103.75 um,68.6 nM
O=C(c1cccs1)N1CCN(c2ccc([N+](=O)[O-])c(NC3CC3)c2)CC1,83.6 um,692 nM
O=[N+]([O-])c1cc(C(F)(F)F)ccc1N1CCCN(C(=S)Nc2ccccc2)CC1,93.73 um,2230 nM
CC(Oc1ccc(Cl)cc1Cl)c1nc(-c2ccc(NC(=O)c3ccco3)cc2)no1 (configuration not stated),28.18 um,154 nM
O=C(Nc1ccc(-c2ccc(Cl)cc2)cc1)c1cccs1,31.73 um,151 nM
Cc1cccc(-c2cc3nc(C)c(C)c(O)n3n2)c1,67.43 um,1100 nM
COc1cccc(Nc2nc(NCCO)c3ccccc3n2)c1.Cl,54.9 um,62.3 nM
Cc1ccccc1N=Nc1ccc(NC(=O)c2ccco2)c(C)c1,51.87 um,300 nM
COc1cccc(N2C(N)=NC(N)=NC2(C)C)c1.Cl,38.1 um,29.5 nM
CC(c1nc2ccc(Cl)cc2c(=O)n1C)N1CCN(S(=O)(=O)c2cccc3ccccc23)CC1 (configuration not stated),–,22.3 nM
Cc1ccc(Nc2nc(NCc3ccccc3)c3ccccc3n2)cc1,31.73 um,278 nM
CCC(Sc1nnc(-c2ccc(C)cc2)c(-c2ccc(C)cc2)n1)C(=O)NCCOC (configuration not stated),42.59 um,303 nM
c1ccc(OCCOc2ccc(Nc3c4ccccc4nc4ccccc34)cc2)cc1,41.33 um,559 nM

SMILES,Schizont size,IC50
CCCC(=O)NC(c1ccc(Cl)cc1)c1ccc2cccnc2c1O (configuration not stated),14.09 um,190 nM
CC(=O)N1c2ccc(C)cc2C(C)(c2ccccc2)CC1(C)C (configuration not stated),105.42 um,1250 nM
Cc1ccc2[nH]c(C)c(Br)c(=O)c2c1,29.96 um,252 nM
O=C(Nc1c2ccccc2nc2ccccc12)c1cc(Cl)ccc1O,43.52 um,181 nM
N#CCSc1nc2ccccc2c2nc(CCc3c[nH]c4ccccc34)nn12,221.17 um,> 10000 nM
CCCN[P+](CC(C)C)(NCCC)NCCC,27.24 um,281 nM
Cc1cccc(C(=O)NCc2nnc(S)n2-c2cccc(C(F)(F)F)c2)c1,210.73 um,> 10000 nM
Cc1cccc(C)c1N(CC(=O)NCc1ccco1)S(C)(=O)=O,194.24 um,> 10000 nM
O=C1N(Cc2cc3ccccc3s2)CC2CN(Cc3ccsc3)CCN12 (configuration not stated),–,25.5 nM
O=C(Nc1ccc(-c2nc3ccccc3[nH]2)cc1)c1ccc(-c2ccc(Cl)cc2)o1,–,6650 nM
COc1ccc(C2CC(=O)C3=C(C2)NC(C)=C(C(=O)OC(C)C)C3c2cccc(C)c2)cc1OC (configuration not stated),90.91 um,1840 nM
c1ccc(-c2cc(N3CCN(c4ccccn4)CC3)nc(-c3ccccn3)n2)nc1,24.32 um,17.5 nM
CC(C)(C)OC(=O)N1CCC(c2c(C(=O)Nc3cccc(C(F)(F)F)c3)cnn2-c2ccc(F)cc2F)CC1,–,3120 nM
C[C@@H]1C[C@@H]([C@H](O)CC2CC(=O)NC(=O)C2)C(=O)[C@@H](C)C1 [CYCLOHEXIMIDE],14.61 um,78.1 nM
Oc1cccc2ccc(Nc3ccccn3)nc12,30.16 um,142 nM
CN(C)c1ccc(-c2n(C)c3ccccc3[n+]2C)cc1.[Cl-],46.86 um,175 nM
c1ccc(-c2ccc(-c3ccccn3)nc2)nc1,22.34 um,39.4 nM
COc1ccc2cc3[n+](cc2c1OC)CCc1cc2c(cc1-3)OCO2.[Cl-] [BERBERINE CHLORIDE],102.08 um,548 nM
Cc1ccc(OCC(=O)Nc2cccc(-c3nc4ncccc4o3)c2)cc1C,160.01 um,> 10000 nM
COC(=O)c1c(-c2c(Cl)cccc2Cl)noc1NC(=O)NN1CCCCC1,75.67 um,647 nM
CCN1C(C)=C(C)S/C1=C\c1ccc2cc(C)ccc2[n+]1C,14.93 um,11.3 nM
O=C1C(Nc2ccc(O)cc2)=CC(=NS(=O)(=O)c2cccs2)c2ccccc21,12.53 um,85.6 nM
C/C=C/[P+](c1ccccc1)(c1ccccc1)c1ccccc1,26.09 um,49.4 nM
COc1ccc(Nc2cc(C)nc(NCc3ccccc3)n2)cc1,57.82 um,636 nM
CC[n+]1c(/C=C/C=C2\N(C)c3ccccc3C2(C)C)n(Cc2ccccc2)c2ccccc21,13.99 um,6.76 nM

# — ChEMBL document CHEMBL1789904, “Imaging of Plasmodium liver stages to drive next-generation antimalarial drug discovery” (Science, 2011)
